ChEMBL document CHEMBL1142148, “Antibiotic susceptibility profile of bifidobacteria as affected by oxgall, acid, and hydrogen peroxide stress” (2007)
Converted amounts (≈) assume the structure as drawn.

Legend:
Bifidobacterium longum [1] = assay: Antimicrobial activity against Bifidobacterium longum P/N 601377; type: functional
Method in brief: (§1)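 Broth microdilution in MRS plus 0.05% L-cysteine-HCl. Mid-log culture adjusted to OD650 0.1, giving about 2.5 × 10^4 to 5.0 × 10^4 CFU/well, then added to twofold serial dilutions of agent. Plates incubated anaerobically at 37°C for 18 h and read at OD650. MIC is the lowest concentration matching the uninoculated blank OD, taken as the median of four repeats.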

Bifidobacterium animalis [2] = assay: Antimicrobial activity against Bifidobacterium animalis ATCC 27536; type: functional; method in brief: as §1
Bifidobacterium longum [3] = assay: Antimicrobial activity against 90 mins oxgall-stressed Bifidobacterium longum ATCC 15708 after 18 hrs; type: functional
Method in brief: (§2)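 Cells pelleted from mid-log MRS culture and resuspended in MRS (initial pH 6.5) with 0.3% (wt/vol) oxgall for 90 min anaerobically at 37°C. They were then regrown in MRS pH 6.5 for 24 h (footnote: 18 h) anaerobically and tested for MIC by the same broth microdilution assay. Median of four repetitions.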

Bifidobacterium longum [4] = assay: Antimicrobial activity against 90 mins hydrogen peroxide-stressed Bifidobacterium longum P/N 601377 after 18 hrs; type: functional
Method in brief: (§3)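 Stress applied for 90 min at 37°C under anaerobic conditions, using MRS (initial pH 6.5) containing H2O2 at each strain's own inhibitory concentration. The H2O2 level was set beforehand by microplate tolerance testing. Challenged cells were regrown in MRS for 24 h (footnote: 18 h) before MIC testing by broth microdilution. Median of four repetitions.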

Bifidobacterium animalis [5] = assay: Antimicrobial activity against 90 mins oxgall-stressed Bifidobacterium animalis ATCC 27536 after 18 hrs; type: functional; method in brief: as §2
[6] = tested on: Bifidobacterium thermophilum; assay: Antimicrobial activity against 90 mins hydrogen peroxide-stressed Bifidobacterium thermophilum ATCC 25866 after 18 hrs; type: functional; method in brief: as §3
[7] = Antimicrobial activity against 60 min 1 M HCl-stressed Bifidobacterium infantis ATCC 15697 after 18 hrs; type: functional, Bifidobacterium longum subsp. infantis; details: Bifidobacterium longum
Method in brief: (§4)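 Mid-log MRS culture pelleted and resuspended in MRS broth brought to pH 2.0 with 1 M HCl, held anaerobically at 37°C for 60 min, then subcultured in MRS (pH 6.5) for 24 h anaerobically before MIC testing by broth microdilution (as for unstressed cells). Table footnote gives 18 h anaerobic regrowth after the stress. MIC is the median of four repetitions.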

Bifidobacterium bifidum [8] = assay: Antimicrobial activity against 90 mins hydrogen peroxide-stressed Bifidobacterium bifidum R0071 after 18 hrs; type: functional; method in brief: as §3
[9] = tested on: Bifidobacterium pseudolongum; assay: Antimicrobial activity against 60 min 1 M HCl-stressed Bifidobacterium pseudolongum ATCC 25562 after 18 hrs; type: functional; method in brief: as §4
Bifidobacterium longum [10] = assay: Antimicrobial activity against 90 mins oxgall-stressed Bifidobacterium longum R0175 after 18 hrs; type: functional; method in brief: as §2
Bifidobacterium animalis [11] = assay: Antimicrobial activity against 60 min 1 M HCl-stressed Bifidobacterium animalis ATCC 27536 after 18 hrs; type: functional; method in brief: as §4
Bifidobacterium longum [12] = assay: Antimicrobial activity against Bifidobacterium longum R0175; type: functional; method in brief: as §1
Bifidobacterium longum [13] = assay: Antimicrobial activity against 90 mins oxgall-stressed Bifidobacterium longum P/N 601377 after 18 hrs; type: functional; method in brief: as §2
Bifidobacterium bifidum [14] = assay: Antimicrobial activity against 90 mins oxgall-stressed Bifidobacterium bifidum ATCC 15696 after 18 hrs; type: functional; method in brief: as §2
[15] = tested on: Bifidobacterium thermophilum; assay: Antimicrobial activity against 90 mins oxgall-stressed Bifidobacterium thermophilum ATCC 25866 after 18 hrs; type: functional; method in brief: as §2
Bifidobacterium breve [16] = assay: Antimicrobial activity against 60 min 1 M HCl-stressed Bifidobacterium breve ATCC 15700 after 18 hrs; type: functional; method in brief: as §4
Bifidobacterium longum [17] = assay: Antimicrobial activity against Bifidobacterium longum ATCC 15708; type: functional; method in brief: as §1
Bifidobacterium longum [18] = assay: Antimicrobial activity against 60 min 1 M HCl-stressed Bifidobacterium longum P/N 601377 after 18 hrs; type: functional; method in brief: as §4
Bifidobacterium longum [19] = assay: Antimicrobial activity against Bifidobacterium longum ATCC 15707; type: functional; method in brief: as §1
Bifidobacterium bifidum [20] = assay: Antimicrobial activity against Bifidobacterium bifidum ATCC 15696; type: functional; method in brief: as §1
Bifidobacterium longum [21] = assay: Antimicrobial activity against 90 mins oxgall-stressed Bifidobacterium longum ATCC 15707 after 18 hrs; type: functional; method in brief: as §2
Bifidobacterium bifidum [22] = assay: Antimicrobial activity against 60 min 1 M HCl-stressed Bifidobacterium bifidum BB12 after 18 hrs; type: functional; method in brief: as §4
Bifidobacterium animalis [23] = assay: Antimicrobial activity against 90 mins hydrogen peroxide-stressed Bifidobacterium animalis ATCC 27536 after 18 hrs; type: functional; method in brief: as §3
Bifidobacterium bifidum [24] = assay: Antimicrobial activity against Bifidobacterium bifidum R0071; type: functional; method in brief: as §1
Bifidobacterium longum [25] = assay: Antimicrobial activity against 90 mins hydrogen peroxide-stressed Bifidobacterium longum ATCC 15708 after 18 hrs; type: functional; method in brief: as §3
Bifidobacterium breve [26] = assay: Antimicrobial activity against 90 mins oxgall-stressed Bifidobacterium breve R0070 after 18 hrs; type: functional; method in brief: as §2
Bifidobacterium breve [27] = assay: Antimicrobial activity against 90 mins oxgall-stressed Bifidobacterium breve ATCC 15700 after 18 hrs; type: functional; method in brief: as §2
[28] = tested on: Bifidobacterium pseudolongum; assay: Antimicrobial activity against 90 mins oxgall-stressed Bifidobacterium pseudolongum ATCC 25562 after 18 hrs; type: functional; method in brief: as §2
Bifidobacterium bifidum [29] = assay: Antimicrobial activity against 90 mins oxgall-stressed Bifidobacterium bifidum R0071 after 18 hrs; type: functional; method in brief: as §2
Bifidobacterium longum [30] = assay: Antimicrobial activity against 90 mins hydrogen peroxide-stressed Bifidobacterium longum R0175 after 18 hrs; type: functional; method in brief: as §3
Bifidobacterium longum [31] = assay: Antimicrobial activity against 60 min 1 M HCl-stressed Bifidobacterium longum ATCC 15707 after 18 hrs; type: functional; method in brief: as §4
Bifidobacterium longum [32] = assay: Antimicrobial activity against 90 mins hydrogen peroxide-stressed Bifidobacterium longum ATCC 15707 after 18 hrs; type: functional; method in brief: as §3
Bifidobacterium bifidum [33] = assay: Antimicrobial activity against Bifidobacterium bifidum BB12; type: functional; method in brief: as §1
Bifidobacterium breve [34] = assay: Antimicrobial activity against 90 mins hydrogen peroxide-stressed Bifidobacterium breve R0070 after 18 hrs; type: functional; method in brief: as §3
Bifidobacterium bifidum [35] = assay: Antimicrobial activity against 90 mins hydrogen peroxide-stressed Bifidobacterium bifidum BB12 after 18 hrs; type: functional; method in brief: as §3
[36] = tested on: Bifidobacterium pseudolongum; assay: Antimicrobial activity against Bifidobacterium pseudolongum ATCC 25562; type: functional; method in brief: as §1
Bifidobacterium breve [37] = assay: Antimicrobial activity against 60 min 1 M HCl-stressed Bifidobacterium breve R0070 after 18 hrs; type: functional; method in brief: as §4
[38] = tested on: Bifidobacterium thermophilum; assay: Antimicrobial activity against 60 min 1 M HCl-stressed Bifidobacterium thermophilum ATCC 25866 after 18 hrs; type: functional; method in brief: as §4
Bifidobacterium bifidum [39] = assay: Antimicrobial activity against 60 min 1 M HCl-stressed Bifidobacterium bifidum R0071 after 18 hrs; type: functional; method in brief: as §4
Bifidobacterium breve [40] = assay: Antimicrobial activity against Bifidobacterium breve ATCC 15700; type: functional; method in brief: as §1
[41] = Antimicrobial activity against 90 mins oxgall-stressed Bifidobacterium infantis ATCC 15697 after 18 hrs; type: functional, Bifidobacterium longum subsp. infantis; details: Bifidobacterium longum; method in brief: as §2
[42] = Antimicrobial activity against Bifidobacterium infantis ATCC 15697; type: functional, Bifidobacterium longum subsp. infantis; details: Bifidobacterium longum; method in brief: as §1
Bifidobacterium bifidum [43] = assay: Antimicrobial activity against 90 mins oxgall-stressed Bifidobacterium bifidum BB12 after 18 hrs; type: functional; method in brief: as §2
[44] = tested on: Bifidobacterium thermophilum; assay: Antimicrobial activity against Bifidobacterium thermophilum ATCC 25866; type: functional; method in brief: as §1
Bifidobacterium breve [45] = assay: Antimicrobial activity against 90 mins hydrogen peroxide-stressed Bifidobacterium breve ATCC 15700 after 18 hrs; type: functional; method in brief: as §3
Bifidobacterium longum [46] = assay: Antimicrobial activity against 60 min 1 M HCl-stressed Bifidobacterium longum R0175 after 18 hrs; type: functional; method in brief: as §4
Bifidobacterium breve [47] = assay: Antimicrobial activity against Bifidobacterium breve R0070; type: functional; method in brief: as §1

MIC (Bifidobacterium longum [1]): 0.98 µg/mL (≈ 2.93 µM) | MIC (Bifidobacterium animalis [2]): 0.98 µg/mL (≈ 2.93 µM) | MIC (Bifidobacterium longum [3]): 0.98 µg/mL (≈ 2.93 µM) | MIC (Bifidobacterium longum [4]): 0.98 µg/mL (≈ 2.93 µM) | MIC (Bifidobacterium animalis [5]): 0.98 µg/mL (≈ 2.93 µM) | MIC [6]: 0.98 µg/mL (≈ 2.93 µM) | MIC [7]: 0.98 µg/mL (≈ 2.93 µM) | MIC (Bifidobacterium bifidum [8]): 0.98 µg/mL (≈ 2.93 µM) | MIC [9]: 0.98 µg/mL (≈ 2.93 µM) | MIC (Bifidobacterium longum [10]): 0.98 µg/mL (≈ 2.93 µM) | MIC (Bifidobacterium animalis [11]): 0.98 µg/mL (≈ 2.93 µM) | MIC (Bifidobacterium longum [12]): 3.9 µg/mL (≈ 11.7 µM) | MIC (Bifidobacterium longum [13]): 0.98 µg/mL (≈ 2.93 µM) | MIC (Bifidobacterium bifidum [14]): 0.98 µg/mL (≈ 2.93 µM) | MIC [15]: 0.98 µg/mL (≈ 2.93 µM) | MIC (Bifidobacterium breve [16]): 0.98 µg/mL (≈ 2.93 µM) | MIC (Bifidobacterium longum [17]): 0.98 µg/mL (≈ 2.93 µM) | MIC (Bifidobacterium longum [18]): 0.98 µg/mL (≈ 2.93 µM) | MIC (Bifidobacterium longum [19]): 0.98 µg/mL (≈ 2.93 µM) | MIC (Bifidobacterium bifidum [20]): 0.98 µg/mL (≈ 2.93 µM) | MIC (Bifidobacterium longum [21]): 0.98 µg/mL (≈ 2.93 µM) | MIC (Bifidobacterium bifidum [22]): 0.98 µg/mL (≈ 2.93 µM) | MIC (Bifidobacterium animalis [23]): 0.98 µg/mL (≈ 2.93 µM) | MIC (Bifidobacterium bifidum [24]): 3.9 µg/mL (≈ 11.7 µM) | MIC (Bifidobacterium longum [25]): 0.98 µg/mL (≈ 2.93 µM) | MIC (Bifidobacterium breve [26]): 0.98 µg/mL (≈ 2.93 µM) | MIC (Bifidobacterium breve [27]): 0.98 µg/mL (≈ 2.93 µM) | MIC [28]: 0.98 µg/mL (≈ 2.93 µM) | MIC (Bifidobacterium bifidum [29]): 0.98 µg/mL (≈ 2.93 µM) | MIC (Bifidobacterium longum [30]): 0.98 µg/mL (≈ 2.93 µM) | MIC (Bifidobacterium longum [31]): 0.98 µg/mL (≈ 2.93 µM) | MIC (Bifidobacterium longum [32]): 0.98 µg/mL (≈ 2.93 µM) | MIC (Bifidobacterium bifidum [33]): 0.98 µg/mL (≈ 2.93 µM) | MIC (Bifidobacterium breve [34]): 0.98 µg/mL (≈ 2.93 µM) | MIC (Bifidobacterium bifidum [35]): 0.98 µg/mL (≈ 2.93 µM) | MIC [36]: 0.98 µg/mL (≈ 2.93 µM) | MIC (Bifidobacterium breve [37]): 1.9 µg/mL (≈ 5.68 µM) | MIC [38]: 0.98 µg/mL (≈ 2.93 µM) | MIC (Bifidobacterium bifidum [39]): 1.9 µg/mL (≈ 5.68 µM) | MIC (Bifidobacterium breve [40]): 0.98 µg/mL (≈ 2.93 µM) | MIC [41]: 0.98 µg/mL (≈ 2.93 µM) | MIC [42]: 0.98 µg/mL (≈ 2.93 µM) | MIC (Bifidobacterium bifidum [43]): 0.98 µg/mL (≈ 2.93 µM) | MIC [44]: 0.98 µg/mL (≈ 2.93 µM) | MIC (Bifidobacterium breve [45]): 0.98 µg/mL (≈ 2.93 µM) | MIC (Bifidobacterium longum [46]): 0.98 µg/mL (≈ 2.93 µM) | MIC (Bifidobacterium breve [47]): 1.9 µg/mL (≈ 5.68 µM)
SMILES: CC1(C)S[C@@H]2[C@H](NC(=O)Cc3ccccc3)C(=O)N2[C@H]1C(=O)O [PENICILLIN G]
